Screens as filed in PubChem BioAssay.
Only a selection was taken, and hits are over-represented in it overall.
Lmaj promast = Leishmania major promastigote growth inhibition. Leishmania major promastigotes, resazurin fluorescence viability. inhibition, % at 10 µM. 200,000 tested, 9% active. AID 1063;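 further: promastigotes grown with compound for 44 hours at 28 °C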
DTT redox prof = compounds producing H2O2 with reducing agent – biochemical, NIH compound library profiling, artefact control for MLSCN library redox annotation, primary screen | DTT-dependent redox cycling H2O2, phenol red/HRP absorbance; 100% = 100 µM peroxide control, 0% = buffer | activation, % at 10 µM | 200,000 tested, 0.03% active | AID 878;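 active means activation of at least 50% relative to the plate's high and low controls in the primary single-dose screen; inactive means activation below 50%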;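 further: compound incubated with DTT at 0.8 mM final as the reducing agent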
PfG6PD inh = PfG6PD (Plasmodium falciparum) enzyme inhibition; PfGluPho enzyme, NADPH resazurin-diaphorase fluorescence; inhibition, % at 20 µM; 350,000 tested, 0.78% active;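 active means inhibition reaching at least a set limit at 20 µM in the primary screen, cut at about 59% in these data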;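 further: 0% = DMSO wells with substrate and 100% = DMSO wells lacking glucose-6-phosphate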
G6PDH counter = inhibits Leuconostoc G6PDH, flagging false hits in G6PDH-based assays | Purified L. mesenteroides G6PDH, diaphorase/resazurin coupled fluorescence, 45 min | inhibition, % at 5 µM | 200,000 tested, 0.12% active | AID 1020
Diaph inh CS = inhibits diaphorase or chemically oxidizes, flagging diaphorase assay artifacts; diaphorase resazurin-to-resorufin fluorescence, NADH, 16 min; bacterial (C. kluyveri) enzyme, not human; inhibition, % at 20 µM; 190,000 tested, 0.69% active; AID 1217;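 active means primary screen inhibition at 20 µM above a set limit, cut at about 50% in these data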;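 further: plate controls were DMSO with full reaction for no effect and wells lacking NADH for full effect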
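Assay system – diaphorase enzyme from Clostridium kluyveri · Amount – diaphorase 0.14 U/mL (working solution) · Times – reaction incubation of 16 min at room temperature · Controls – No-NADH positive control and DMSO neutral control · Signal – resorufin fluorescence 544/590 nm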
Diaphorase act = counter-screen for diaphorase-based assays: diaphorase activators and chemical reducers | 190,000 tested, 0.005% active | Diaphorase/resazurin coupled assay, resorufin fluorescence, 16 min; stronger effect = higher value; 1 = vehicle wells, 0 = NADH-free wells | activation factor at 20 µM | AID 1229;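 active means diaphorase activity raised at least twofold by the compound at 20 µM; inactive means activation factor below 2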
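Material: purified diaphorase enzyme from Clostridium kluyveri; Also added: 0.114 mM NADH and 0.1 mM resazurin, final amounts; Doses: single compound dose of 20 µM, 1% DMSO final; Times: 16 min enzyme reaction, ambient temperature; Detection: resorufin fluorescence, excitation 544 nm, emission 590 nm; Measure: increased resorufin signal from activators or reducing compounds.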
Numbers without * were called inactive. Unless noted, no stated cut-off is given here; in the data, active means inhibition above about 50%; inactive means the rest.

NCCCCCc1nnc(SCc2ccc(Cl)c(Cl)c2)o1 was read as Lmaj promast 100*, DTT redox prof -3, PfG6PD inh 3, G6PDH counter 3, Diaph inh CS 8 and Diaphorase act 0.9.
For CCc1nc(CN2CCCC(C(=O)c3ccc4c5c(cccc35)CC4)C2)c(C)[nH]1 (stereo not given) the results were Lmaj promast 99*, DTT redox prof 0, PfG6PD inh 2, G6PDH counter 12, Diaph inh CS -7 and Diaphorase act 1.1.
CCC(C)n1ncn(-c2ccc(N3CCN(c4ccc(OCC5COC(Cn6cncn6)(c6ccc(Cl)cc6Cl)O5)cc4)CC3)cc2)c1=O (stereo not given) was read as PfG6PD inh -28, G6PDH counter 8, Diaph inh CS 3 and Diaphorase act 1.
For Cc1csc(-c2cnn(-c3ccccc3)c2NC(=O)c2ccc(C(F)(F)F)cc2)n1 the results were Lmaj promast 12, DTT redox prof 0, PfG6PD inh -15, G6PDH counter 9, Diaph inh CS 17 and Diaphorase act 0.8.
For Cc1ccc(NC(=O)COC(=O)c2ccn(C)n2)cc1 the results were Lmaj promast 3, DTT redox prof 20, PfG6PD inh 12, G6PDH counter -4, Diaph inh CS 18 and Diaphorase act 0.8.
Screening CCOc1ncccc1C(=O)OCC(=O)Nc1nnc(-c2ccccc2)o1 returned PfG6PD inh 0.
For CCN(CC)C(=O)CN(c1ccc(Cl)cc1)S(=O)(=O)c1ccccc1 the results were Lmaj promast 90*, DTT redox prof 0, PfG6PD inh -9, G6PDH counter 2, Diaph inh CS 5 and Diaphorase act 0.9.
COc1ccc(C(C(=O)NC2CCCC2)N(C(=O)c2ccoc2C)c2ccc(C)c(C)c2)cc1 (stereo not given) was read as Lmaj promast 75*, DTT redox prof -1, PfG6PD inh 5, G6PDH counter -4, Diaph inh CS 19 and Diaphorase act 0.8.
CC(C)(C)c1nc(SCC(=O)Nc2nc3c(s2)CCCC3)c2ccccc2n1 was read as Lmaj promast 80*, DTT redox prof 2, PfG6PD inh 14, G6PDH counter 7, Diaph inh CS -2 and Diaphorase act 1.
For CCOC(=O)c1sc(=S)n(-c2ccc(OC)cc2)c1C the results were PfG6PD inh 7.
`c1ccc(CCc2cc3ccccc3[nH]2)cc1` gave PfG6PD inh 23.
For COC(=O)c1ccc(NC(=O)C2CCCN2S(=O)(=O)c2ccc(OC)cc2)cc1 (stereo not given) the results were Lmaj promast 58*, DTT redox prof 1, PfG6PD inh 1, G6PDH counter -1, Diaph inh CS 13 and Diaphorase act 0.9.
For CN1CCN(CCCNC(=O)c2ccc(/C=C3\Sc4ccccc4N(Cc4ccc(F)cc4)C3=O)cc2)CC1 the results were Lmaj promast 100*, DTT redox prof 0, PfG6PD inh -22, G6PDH counter 3, Diaph inh CS -30 and Diaphorase act 1.3.
`COc1ccc([N+](=O)[O-])cc1C(=O)NCCOc1ccc(Cl)cc1` gave PfG6PD inh -3.
`COc1cccc(-c2nc(NC(C)C)c3ccccc3n2)c1O` gave Lmaj promast 56*, DTT redox prof -1, PfG6PD inh 33, G6PDH counter -14, Diaph inh CS 27 and Diaphorase act 0.7.
Screening C[n+]1cccc(C2C(C#N)=C(N)Oc3c2ccc2ccccc32)c1 (stereo not given) returned PfG6PD inh 21.
`CC(C)C(=O)NC(=S)Nc1ccc(S(=O)(=O)N2CCN(C)CC2)cc1` gave Lmaj promast 87*, DTT redox prof 0, PfG6PD inh -7, G6PDH counter 10, Diaph inh CS 2 and Diaphorase act 1.
`CC(O)[C@H]1CNC(=O)C(=O)N1CCC12CC3CC(CC(C3)C1)C2` (stereo not given in full) gave PfG6PD inh -1.
Screening COc1ccc(OCc2nc3ccccc3[nH]2)cc1 returned Lmaj promast -1, DTT redox prof 0, PfG6PD inh -6, G6PDH counter -1, Diaph inh CS -4 and Diaphorase act 1.
`CCN(CC)S(=O)(=O)c1cc(NC(=O)C(C)N(C)CC(=O)Nc2c(C)cccc2C)ccc1C` (stereo not given) gave Lmaj promast 68*, DTT redox prof 0, PfG6PD inh -10, G6PDH counter 11, Diaph inh CS 14 and Diaphorase act 0.9.
COc1cc2c(cc1OC)C(c1ccc(Br)cc1)NC(=O)C2 (stereo not given) was read as PfG6PD inh -24.
CN1C(=C2C(=O)OC(C)(C)OC2=O)Sc2ccccc21 was read as Lmaj promast 99*, DTT redox prof 1, PfG6PD inh 0, G6PDH counter 6, Diaph inh CS 1 and Diaphorase act 1.
`O=C(/C=C/c1ccccc1)CC(O)(c1ccccc1)C(F)(F)C(F)F` (stereo not given) gave Lmaj promast 100*, DTT redox prof 0, PfG6PD inh 15, G6PDH counter -3, Diaph inh CS 14 and Diaphorase act 0.9.
For O=C(CNC(=O)C1COc2ccccc2O1)N/N=C\c1cccc(O)c1 (stereo not given) the results were Lmaj promast -8, DTT redox prof 0, PfG6PD inh -22, G6PDH counter -5, Diaph inh CS 4 and Diaphorase act 1.
Screening O=S(=O)(NC1CC1)c1ccc(S(=O)(=O)N2CCCc3ccccc32)cc1 returned Lmaj promast 95*, DTT redox prof -3, PfG6PD inh 3, G6PDH counter 5, Diaph inh CS 24 and Diaphorase act 0.8.
`CCOc1ccc2[nH]c(=O)c(C(c3nnnn3CC3CCCO3)N3CCc4ccccc4C3)cc2c1` (stereo not given) gave Lmaj promast 40, DTT redox prof -1, PfG6PD inh 2, G6PDH counter 14, Diaph inh CS 59* and Diaphorase act 0.4.
CC1CCN(C(=O)c2ccc(S(=O)(=O)Cc3ccccc3F)c([N+](=O)[O-])c2)CC1 was read as Lmaj promast 93*, DTT redox prof 0, PfG6PD inh 2, G6PDH counter -7, Diaph inh CS 10 and Diaphorase act 0.9.
Screening Cc1cccc(C)c1OCC(=O)N(Cc1ccc(N(C)C)cc1)C1CCS(=O)(=O)C1 (stereo not given) returned PfG6PD inh 18.
COc1cccc(NC(=O)N(CCCN2CCOCC2)C(C)c2cc3ccccc3o2)c1 (stereo not given) was read as Lmaj promast 99*, DTT redox prof 0, PfG6PD inh -9, G6PDH counter -3, Diaph inh CS 16 and Diaphorase act 0.8.
Screening Clc1cccc(OCCCCN2CCCCC2)c1 returned PfG6PD inh -19.
Cc1c(/C=C/C(=O)c2cccs2)cnn1C was read as Lmaj promast 8, DTT redox prof 0, PfG6PD inh 13, G6PDH counter -4, Diaph inh CS 17 and Diaphorase act 0.8.
